The source of these data is ChEMBL document CHEMBL4261550, “Triazolopyrimidines identified as reversible myeloperoxidase inhibitors” (Medchemcomm, 2017).

Series [1] deals with T1, Myeloperoxidase (Homo sapiens) (UniProt P05164).
T1 sequence (whole entry): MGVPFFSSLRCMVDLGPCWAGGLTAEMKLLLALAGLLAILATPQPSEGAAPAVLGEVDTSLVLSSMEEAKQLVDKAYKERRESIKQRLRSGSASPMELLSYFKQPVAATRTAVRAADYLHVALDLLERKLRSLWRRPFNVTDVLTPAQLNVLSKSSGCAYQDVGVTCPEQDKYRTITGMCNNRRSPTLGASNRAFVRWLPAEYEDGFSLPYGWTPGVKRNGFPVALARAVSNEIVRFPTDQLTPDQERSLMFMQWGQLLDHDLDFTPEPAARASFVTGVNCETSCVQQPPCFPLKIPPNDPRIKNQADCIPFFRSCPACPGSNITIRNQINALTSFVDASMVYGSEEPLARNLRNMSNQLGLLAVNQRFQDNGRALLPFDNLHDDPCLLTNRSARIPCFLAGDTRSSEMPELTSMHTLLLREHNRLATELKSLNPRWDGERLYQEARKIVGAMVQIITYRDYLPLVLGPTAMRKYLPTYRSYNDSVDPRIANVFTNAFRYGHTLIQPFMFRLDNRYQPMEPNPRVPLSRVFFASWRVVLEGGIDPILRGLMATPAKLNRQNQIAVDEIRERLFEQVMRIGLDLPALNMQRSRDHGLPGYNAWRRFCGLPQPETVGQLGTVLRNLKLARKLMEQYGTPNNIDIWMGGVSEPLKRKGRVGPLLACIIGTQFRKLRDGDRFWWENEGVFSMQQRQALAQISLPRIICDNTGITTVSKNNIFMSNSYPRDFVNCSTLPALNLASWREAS
Nature of the series: Inhibition of human MPO assessed as reduction in enzyme-mediated chlorination by measuring reduction in HOCl formation at 10 uM preincubated for 10 mins followed by H2O2/NaCl addition and measured at 30 secs time interval for 5 mins by APF dye based fluorescence assay relative to control. The procedure, abridged:
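HTS APF chlorination, 1536-well: 1.75 nM human MPO with 20 μM H2O2 final, compound 10 μM final, preincubated 10 min; APF reagent added, fluorescence 485/535 nm read every 30 s for 5 min; slope normalized to DMSO (0%) and no-MPO wells (100% inhibition).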

Series [2] concerns the target T2, Myeloperoxidase (Homo sapiens, UniProt P05164).
T2 sequence (P05164 whole entry): T1 sequence (whole entry)
Description: Inhibition of human MPO assessed as reduction in enzyme-mediated chlorination by measuring reduction in HOCl formation preincubated for 10 mins followed by H2O2/NaCl addition and measured at 30 secs time interval for 5 mins by APF dye based fluorescence assay.

Series [3] addresses T2, Myeloperoxidase. Nature of the series: Inhibition of human MPO assessed as reduction in enzyme-mediated chlorination by measuring reduction in HOCl formation in presence of H2O2/NaCl measured at 30 secs time interval for 5 mins by APF dye based fluorescence assay.
Series [4] has as its target T2, Myeloperoxidase. Nature of the series: Inhibition of human MPO peroxidase activity in presence of H2O2 measured at 30 secs time interval for 5 mins by amplex red reagent based fluorescence assay.
Series [5] can be described thus: Redox activity assessed as conversion of resazurin reagent to resorufin at 10 uM after 30 mins by fluorescence assay relative to control. The series is classed as physicochemical. The following applies: 0.5 h. The essentials: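 Redox counterscreen: compound 10 μM final incubated with 5 μM resazurin reagent (final) 30 min; fluorescence intensity read; normalized to a reactive styrylpyrimidotriazinedione standard at 10 μM as 100%.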

Series [6] has as its target T3, Thyroid peroxidase (Homo sapiens, UniProt P07202).
T3 sequence (P07202 whole entry): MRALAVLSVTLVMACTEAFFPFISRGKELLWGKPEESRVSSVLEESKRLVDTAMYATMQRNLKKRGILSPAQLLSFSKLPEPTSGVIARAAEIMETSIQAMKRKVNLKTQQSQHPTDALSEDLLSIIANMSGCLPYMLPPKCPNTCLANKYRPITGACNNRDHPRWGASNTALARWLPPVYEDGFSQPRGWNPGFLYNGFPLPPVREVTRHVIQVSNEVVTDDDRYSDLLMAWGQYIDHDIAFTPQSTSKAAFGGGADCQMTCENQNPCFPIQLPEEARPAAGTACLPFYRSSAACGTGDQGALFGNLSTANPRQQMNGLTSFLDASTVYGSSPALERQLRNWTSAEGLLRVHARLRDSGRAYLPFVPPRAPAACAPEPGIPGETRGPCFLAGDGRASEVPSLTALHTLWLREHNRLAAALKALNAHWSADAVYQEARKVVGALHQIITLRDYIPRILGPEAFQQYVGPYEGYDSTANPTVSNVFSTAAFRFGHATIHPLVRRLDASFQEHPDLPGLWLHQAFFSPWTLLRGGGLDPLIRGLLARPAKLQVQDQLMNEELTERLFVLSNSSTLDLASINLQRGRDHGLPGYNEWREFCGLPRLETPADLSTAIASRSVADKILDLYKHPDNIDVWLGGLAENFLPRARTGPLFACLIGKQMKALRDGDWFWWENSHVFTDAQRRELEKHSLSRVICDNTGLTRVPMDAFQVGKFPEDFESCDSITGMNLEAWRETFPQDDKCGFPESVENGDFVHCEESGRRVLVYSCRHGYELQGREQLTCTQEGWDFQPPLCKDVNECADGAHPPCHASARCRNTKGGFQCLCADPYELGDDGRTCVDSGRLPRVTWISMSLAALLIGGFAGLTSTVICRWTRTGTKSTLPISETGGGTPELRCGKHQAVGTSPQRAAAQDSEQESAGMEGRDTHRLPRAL
Description: Inhibition of recombinant human C-terminal His6-tagged TPO (15 to 839 residues) expressed in baculovirus infected insect cells assessed as reduction in H2O2-catalyzed 3,5-iodo tyrosine formation using 3-iodotyrosine and potassium iodide preincubated for 10 mins followed by 3,5-iodo tyrosine/potassium iodide/H2O2 addition and measured after 15 mins. The essentials:
(§1)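 TPO residues 15–839 with C-terminal His6, baculovirus/T. ni expressed, purified by Ni affinity, anion exchange and size exclusion; 4.0 nM in 100 mM KPi pH 7.4, 10 min rt preincubation with inhibitor; then 400 μM KI/240 μM 3-iodotyrosine mix and 20 μM H2O2 (added solutions); 3,5-iodotyrosine formation monitored.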

The target of series [7] is MPO, mouse (Mus musculus, UniProt P11247). Nature of the series: Inhibition of mouse C-terminal His10 tagged MPO (Met16 to Thr718 residues) assessed as reduction in enzyme-mediated chlorination by measuring reduction in HOCl formation preincubated for 10 mins followed by H2O2/NaCl addition and measured at 30 secs time interval for 5 mins by APF dye based fluorescence assay.

The species entered for series [8] is Homo sapiens. Description: Selectivity ratio of IC50 for recombinant human C-terminal His6-tagged TPO (15 to 839 residues) expressed in baculovirus infected insect cells to IC50 for human MPO. The essentials:
as §1

Series [9] is filed under the species Homo sapiens. Description: Selectivity ratio of IC50 for recombinant human LPO isoform-1 (26 to 712 residues) expressed in baculovirus infected insect cells to IC50 for human MPO. The procedure, abridged:
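LPO isoform 1 residues 26–712, baculovirus/T. ni expressed, purified by cation exchange, hydrophobic interaction and size exclusion; 2.0 nM in 100 mM KPi pH 7.4, 10 min rt preincubation with inhibitor; then 400 μM KI/240 μM 3-iodotyrosine mix and 20 μM H2O2 (added solutions); 3,5-iodotyrosine formation monitored.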

MPO, mouse, sequence (P11247 whole entry, looked up): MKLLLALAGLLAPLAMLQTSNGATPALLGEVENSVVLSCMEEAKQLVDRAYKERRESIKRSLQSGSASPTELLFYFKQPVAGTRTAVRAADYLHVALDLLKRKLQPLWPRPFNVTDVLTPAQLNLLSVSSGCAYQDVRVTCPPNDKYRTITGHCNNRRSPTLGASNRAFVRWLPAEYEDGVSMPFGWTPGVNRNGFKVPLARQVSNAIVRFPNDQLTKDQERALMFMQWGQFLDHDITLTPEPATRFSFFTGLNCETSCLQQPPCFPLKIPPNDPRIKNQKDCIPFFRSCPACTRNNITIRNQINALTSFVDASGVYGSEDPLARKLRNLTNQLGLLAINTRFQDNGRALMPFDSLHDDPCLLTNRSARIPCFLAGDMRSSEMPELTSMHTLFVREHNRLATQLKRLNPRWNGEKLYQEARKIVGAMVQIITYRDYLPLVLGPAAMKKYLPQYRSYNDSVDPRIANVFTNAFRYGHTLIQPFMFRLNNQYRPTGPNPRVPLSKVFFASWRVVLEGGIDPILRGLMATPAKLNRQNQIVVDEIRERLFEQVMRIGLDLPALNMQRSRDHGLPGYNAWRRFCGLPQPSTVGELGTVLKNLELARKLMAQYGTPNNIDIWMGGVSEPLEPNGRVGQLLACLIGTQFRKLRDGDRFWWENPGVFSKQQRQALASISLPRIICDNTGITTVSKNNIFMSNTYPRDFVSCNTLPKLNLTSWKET

The inhibition is the change of the read-out against control, counted positive when it falls. What is called IC50 is the concentration needed to halve the response being measured. Regarding `Nc1nc(OCc2ccccc2)c2[nH]nnc2n1`, the inhibition in series [1] was 30%. Also, the IC50 in series [2] is 0.11 µM; in series [3], 0.084 µM; in series [4], 0.11 µM; in series [6], over 30 µM; in [7], 0.081 µM. Besides, the Activity entry in series [5] is recorded as “Not Active”. Moreover, the Ratio IC50 in [8] and in series [9] was over 10 each time.
Consider `Nc1ccc(Oc2cc(Cl)c(Cl)cc2Cl)cn1`, for which the inhibition in series [1] came to 30%. Also, the concentration for half-maximal inhibition (IC50) in series [2] stood at 0.36 µM; in series [3], 0.32 µM; in series [4], 0.84 µM; in [6], 6 µM; in [7], 0.23 µM. Besides, the Activity result in [5] is recorded as “Not Active”. Further, the Ratio IC50 in [8] and in [9] was over 10 in each case.
